Where “and” joins values, the source holds several entries; their conditions need not be identical. Equal values may be shown once.
Experiments:
[1] = system: Staphylococcus aureus; test: Antibacterial activity against methicillin-resistant Staphylococcus aureus CC398 assessed as inhibition of bacterial growth by broth microdilution method; format: functional
[2] = molecular target: DNA gyrase (Escherichia coli, UniProt P0AES4+P0AES6); test: Inhibition of Escherichia coli DNA gyrase by fluorescence based microtiter plate reader assay; format: protein-complex assay
[3] = molecular target: Topoisomerase IV (Staphylococcus aureus, UniProt P0C1S7+P0C1U9); test: Inhibition of Staphylococcus aureus topoisomerase 4 using pNO1 plasmid DNA as substrate incubated for 30 mins by fluorescence based microtiter plate reader assay; format: protein-complex assay
Topoisomerase IV, sequence (P0C1U9 whole entry): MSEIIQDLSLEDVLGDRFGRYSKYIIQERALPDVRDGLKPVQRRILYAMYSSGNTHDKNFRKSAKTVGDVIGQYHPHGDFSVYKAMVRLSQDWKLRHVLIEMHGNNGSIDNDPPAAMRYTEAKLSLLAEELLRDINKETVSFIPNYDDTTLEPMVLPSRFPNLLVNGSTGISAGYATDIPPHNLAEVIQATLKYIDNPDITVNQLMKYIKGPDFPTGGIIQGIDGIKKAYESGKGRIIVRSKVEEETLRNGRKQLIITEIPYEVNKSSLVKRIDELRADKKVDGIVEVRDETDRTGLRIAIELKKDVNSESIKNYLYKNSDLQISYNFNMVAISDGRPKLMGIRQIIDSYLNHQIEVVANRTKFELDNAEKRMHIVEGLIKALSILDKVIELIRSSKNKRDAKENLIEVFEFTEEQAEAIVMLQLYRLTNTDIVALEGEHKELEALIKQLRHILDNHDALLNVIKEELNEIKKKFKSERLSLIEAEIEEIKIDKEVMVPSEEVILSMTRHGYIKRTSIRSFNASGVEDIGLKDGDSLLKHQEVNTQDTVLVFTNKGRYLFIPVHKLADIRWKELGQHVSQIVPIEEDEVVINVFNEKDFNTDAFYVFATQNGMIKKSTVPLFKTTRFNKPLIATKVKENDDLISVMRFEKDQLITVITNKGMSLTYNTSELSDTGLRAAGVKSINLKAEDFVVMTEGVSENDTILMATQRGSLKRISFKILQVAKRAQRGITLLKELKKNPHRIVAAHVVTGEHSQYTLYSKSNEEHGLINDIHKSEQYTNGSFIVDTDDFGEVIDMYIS
Topoisomerase IV, sequence (P0C1S7 whole entry): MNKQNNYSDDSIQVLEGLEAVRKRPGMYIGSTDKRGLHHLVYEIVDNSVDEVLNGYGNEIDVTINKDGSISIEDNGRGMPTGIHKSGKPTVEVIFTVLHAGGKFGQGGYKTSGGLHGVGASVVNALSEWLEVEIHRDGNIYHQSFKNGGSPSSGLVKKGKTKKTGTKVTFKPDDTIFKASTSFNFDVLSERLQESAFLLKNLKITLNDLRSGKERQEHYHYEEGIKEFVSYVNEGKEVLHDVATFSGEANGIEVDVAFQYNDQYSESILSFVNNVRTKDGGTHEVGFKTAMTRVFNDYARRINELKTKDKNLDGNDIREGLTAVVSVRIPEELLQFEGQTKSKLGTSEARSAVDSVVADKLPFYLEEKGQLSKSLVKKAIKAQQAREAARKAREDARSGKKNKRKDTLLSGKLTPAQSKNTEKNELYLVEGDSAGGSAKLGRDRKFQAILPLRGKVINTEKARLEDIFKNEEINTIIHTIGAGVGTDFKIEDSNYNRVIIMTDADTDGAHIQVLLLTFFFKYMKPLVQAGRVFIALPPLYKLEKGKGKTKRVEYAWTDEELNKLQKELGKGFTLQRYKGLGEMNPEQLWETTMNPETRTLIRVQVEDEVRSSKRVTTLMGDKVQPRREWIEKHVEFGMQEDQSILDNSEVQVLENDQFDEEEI

[4] = molecular target: DNA gyrase (Staphylococcus aureus, UniProt P0A0K8+P20831); test: Inhibition of Staphylococcus aureus DNA gyrase supercoiling activity using pNO1 plasmid DNA as substrate incubated for 30 mins by fluorescence based microtiter plate reader assay; format: protein-complex assay
DNA gyrase (Staphylococcus aureus, UniProt P0A0K8+P20831), sequence (P0A0K8 whole entry): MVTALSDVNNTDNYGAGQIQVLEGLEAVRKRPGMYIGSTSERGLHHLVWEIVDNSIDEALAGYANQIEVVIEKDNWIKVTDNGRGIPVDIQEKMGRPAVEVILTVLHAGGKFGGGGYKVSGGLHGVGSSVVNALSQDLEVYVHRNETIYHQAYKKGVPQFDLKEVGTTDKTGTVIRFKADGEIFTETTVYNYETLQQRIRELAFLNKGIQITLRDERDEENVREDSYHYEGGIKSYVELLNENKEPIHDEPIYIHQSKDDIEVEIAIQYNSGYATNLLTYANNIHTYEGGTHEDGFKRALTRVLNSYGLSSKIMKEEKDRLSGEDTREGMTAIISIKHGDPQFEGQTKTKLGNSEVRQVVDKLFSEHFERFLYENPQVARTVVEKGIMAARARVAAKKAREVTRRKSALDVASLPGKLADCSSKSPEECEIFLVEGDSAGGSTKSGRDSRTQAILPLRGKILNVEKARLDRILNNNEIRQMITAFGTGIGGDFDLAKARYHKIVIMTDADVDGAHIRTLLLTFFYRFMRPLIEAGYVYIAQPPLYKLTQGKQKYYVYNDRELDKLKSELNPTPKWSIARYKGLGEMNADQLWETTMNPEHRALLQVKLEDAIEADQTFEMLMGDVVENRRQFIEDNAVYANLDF
DNA gyrase (Staphylococcus aureus, UniProt P0A0K8+P20831), sequence (P20831 whole entry): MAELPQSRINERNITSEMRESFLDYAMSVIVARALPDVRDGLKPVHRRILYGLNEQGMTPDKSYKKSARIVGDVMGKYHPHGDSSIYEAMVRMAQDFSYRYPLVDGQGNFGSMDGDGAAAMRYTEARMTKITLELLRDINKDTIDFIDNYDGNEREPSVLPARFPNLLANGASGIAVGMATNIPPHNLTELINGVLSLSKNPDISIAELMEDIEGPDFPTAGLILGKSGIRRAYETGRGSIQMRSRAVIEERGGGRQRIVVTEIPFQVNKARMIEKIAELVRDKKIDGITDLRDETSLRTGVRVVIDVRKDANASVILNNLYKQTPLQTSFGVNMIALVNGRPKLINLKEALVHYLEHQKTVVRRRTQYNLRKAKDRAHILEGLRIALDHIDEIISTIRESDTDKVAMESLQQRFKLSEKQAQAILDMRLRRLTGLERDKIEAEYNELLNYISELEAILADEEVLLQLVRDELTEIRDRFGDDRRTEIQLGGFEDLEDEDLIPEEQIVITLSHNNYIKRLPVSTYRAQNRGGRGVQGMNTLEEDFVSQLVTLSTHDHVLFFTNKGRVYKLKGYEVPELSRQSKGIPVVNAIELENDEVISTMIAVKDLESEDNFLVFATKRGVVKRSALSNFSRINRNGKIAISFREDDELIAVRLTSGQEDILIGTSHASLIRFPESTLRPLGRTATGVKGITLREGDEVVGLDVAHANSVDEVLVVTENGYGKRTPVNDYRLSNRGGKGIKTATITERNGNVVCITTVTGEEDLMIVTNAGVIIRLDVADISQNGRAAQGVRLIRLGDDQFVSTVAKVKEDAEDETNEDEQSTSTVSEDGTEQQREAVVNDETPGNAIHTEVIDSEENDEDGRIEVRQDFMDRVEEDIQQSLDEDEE

[5] = system: Staphylococcus aureus; test: Antibacterial activity against methicillin-susceptible Staphylococcus aureus NCTC 8325-4 assessed as inhibition of bacterial growth by broth microdilution method; format: functional
[6] = molecular target: Voltage-gated inwardly rectifying potassium channel KCNH2 (Homo sapiens, UniProt Q12809); test: Inhibition of hERG by fluorescence polarization assay; format: toxicity
Voltage-gated inwardly rectifying potassium channel KCNH2, sequence (Q12809 whole entry): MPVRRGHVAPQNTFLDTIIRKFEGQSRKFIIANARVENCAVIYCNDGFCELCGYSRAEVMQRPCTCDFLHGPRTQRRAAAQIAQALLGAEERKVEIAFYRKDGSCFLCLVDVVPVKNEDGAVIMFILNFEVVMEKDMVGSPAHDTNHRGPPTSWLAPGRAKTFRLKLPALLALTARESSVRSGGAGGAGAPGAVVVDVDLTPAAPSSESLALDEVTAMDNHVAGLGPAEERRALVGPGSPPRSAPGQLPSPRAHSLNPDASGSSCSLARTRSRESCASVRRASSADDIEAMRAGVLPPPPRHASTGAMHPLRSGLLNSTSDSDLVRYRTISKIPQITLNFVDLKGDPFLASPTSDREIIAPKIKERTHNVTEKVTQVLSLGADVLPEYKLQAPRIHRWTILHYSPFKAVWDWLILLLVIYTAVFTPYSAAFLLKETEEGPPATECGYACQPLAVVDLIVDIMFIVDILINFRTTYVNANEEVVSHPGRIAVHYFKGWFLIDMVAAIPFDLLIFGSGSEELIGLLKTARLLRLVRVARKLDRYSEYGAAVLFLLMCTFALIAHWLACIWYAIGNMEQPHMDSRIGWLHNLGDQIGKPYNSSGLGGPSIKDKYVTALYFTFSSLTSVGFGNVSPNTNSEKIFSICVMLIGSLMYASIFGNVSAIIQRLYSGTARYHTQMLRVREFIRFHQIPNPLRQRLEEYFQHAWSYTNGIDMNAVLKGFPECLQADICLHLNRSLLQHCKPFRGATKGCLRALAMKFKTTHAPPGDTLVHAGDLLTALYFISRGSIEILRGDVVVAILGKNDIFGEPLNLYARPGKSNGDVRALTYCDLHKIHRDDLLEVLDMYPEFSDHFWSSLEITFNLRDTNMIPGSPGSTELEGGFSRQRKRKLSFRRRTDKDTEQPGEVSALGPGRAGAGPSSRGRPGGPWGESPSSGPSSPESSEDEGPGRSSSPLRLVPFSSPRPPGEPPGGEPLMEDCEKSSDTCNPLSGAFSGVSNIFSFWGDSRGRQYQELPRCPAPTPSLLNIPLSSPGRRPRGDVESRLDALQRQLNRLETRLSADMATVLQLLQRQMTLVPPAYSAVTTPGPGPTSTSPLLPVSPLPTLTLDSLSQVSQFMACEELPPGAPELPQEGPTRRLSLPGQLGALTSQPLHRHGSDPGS
Outline: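 hERG inhibition was measured with a commercial Predictor hERG fluorescence-polarization kit.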

[7] = Staphylococcus aureus, CC398, read-out: MIC
[8] = Staphylococcus aureus, NCTC 8325-4, read-out: MIC

SMILES	MIC [1, 7]	IC50 [2]	IC50 [3]	IC50 [4]	MIC [5, 8]	EC50 [6]	MIC [1]	MIC [5]
COc1ccc2ncc(F)c([C@@H](O)CC[C@@H]3CCN(CCSc4cccs4)C[C@@H]3C(=O)O)c2c1	0.2 µg/mL and 0.4 µM	3.9 µM	8.8 µM	0.34 µM	0.8 µM and 0.4 µg/mL	24 µM	–	–
COc1ccc2ncc(F)c(CCCN3CCN(CCCc4ccccc4)C[C@@H]3C(=O)O)c2c1	0.4 µg/mL and 0.9 µM	–	10.2 µM	0.46 µM	1.7 µM and 0.8 µg/mL	17 µM	–	–
COc1ccc2ncc(F)c(CCCN3CCN(CCSc4cccs4)C[C@H]3C(=O)O)c2c1	1.6 µg/mL and 3.3 µM	–	–	–	6.3 µM and 3.1 µg/mL	26 µM	–	–
COc1ccc2ncc(F)c(CCCN3CCN(CCc4ccccc4)C[C@@H]3C(=O)O)c2c1	3.1 µg/mL and 6.9 µM	–	12.6 µM	0.54 µM	14 µM and 6.3 µg/mL	87 µM	–	–
COc1ccc2ncc(F)c(CCCN3CCN(Cc4ccccc4)C[C@@H]3C(=O)O)c2c1	–	–	–	–	> 114 µM and > 50 µg/mL	25 µM	–	–
COc1ccc2ncc(F)c(CCCN3CCN(C/C=C/c4ccccc4)C[C@@H]3C(=O)O)c2c1	0.2 µg/mL and 0.4 µM	–	3.36 µM	0.19 µM	1.7 µM and 0.8 µg/mL	38 µM	–	–
COc1ccc2ncc(F)c(CCCN3CCN(CCSc4cccs4)C[C@@H]3C(=O)O)c2c1	0.2 µg/mL and 0.4 µM	5.4 µM	7.64 µM	0.37 µM	0.8 µM and 0.4 µg/mL	17 µM	–	–
COc1ccc2ncc(F)c(CCCN3CCN(CCSc4cccs4)C[C@@H]3C(=O)NC(=O)CC(=O)O)c2c1	12.5 µg/mL and 21.8 µM	–	–	–	21.8 µM and 12.5 µg/mL	0.5 µM	–	–
COc1ccc2ncc(F)c(/C=C/CN3CCN(CCSc4cccs4)C[C@@H]3C(=O)O)c2c1	0.8 µg/mL and 1.6 µM	–	1.81 µM	0.68 µM	3.1 µM and 1.5 µg/mL	< 30 µM	–	–
COc1ccc2ncc(F)c(CCCN3CCN(C(=O)CCc4ccccc4)C[C@@H]3C(=O)O)c2c1	> 50 µg/mL and > 104 µM	–	–	–	> 104 µM and > 50 µg/mL	–	–	–
COc1ccc2ncc(F)c(CCCN3CCN(C/C=C/c4cc(F)ccc4F)C[C@@H]3C(=O)O)c2c1	0.1 µg/mL and 0.2 µM	6.46 µM	2.41 µM	0.28 µM	0.4 µM and 0.2 µg/mL	25 µM	–	–
COc1ccc2ncc(F)c(CCCN3CCN(C(=O)CSc4ccccc4)C[C@@H]3C(=O)O)c2c1	–	–	–	–	> 100 µM and > 50 µg/mL	< 30 µM	–	–
COc1ccc2ncc(F)c(C(O)CCN3CCN(CCSc4cccs4)C[C@@H]3C(=O)O)c2c1 (mixture of isomers; 20)	–	–	–	–	–	–	6.2 ug ml-1 and 12.3 uM	12.5 µg/mL
COc1ccc2ncc(F)c(CCCN3CCN(CCSc4cccs4)C[C@@H]3C(N)=O)c2c1	–	–	–	–	1.6 µM and 0.8 µg/mL	2 µM	–	–
COc1ccc2ncc(F)c(C#CCN3CCN(CCSc4cccs4)C[C@@H]3C(=O)O)c2c1	12.5 µg/mL and 25.7 µM	–	2.47 µM	0.48 µM	51.5 µM and 25 µg/mL	< 30 µM	–	–
COc1ccc2ncc(F)c(/C=C\CN3CCN(CCSc4cccs4)C[C@@H]3C(=O)O)c2c1	3.1 µg/mL and 6.4 µM	–	9.92 µM	0.28 µM	25.6 µM and 12.5 µg/mL	< 30 µM	–	–
COc1ccc2ncc(F)c(CCCN3CCN(CCCCc4ccccc4)C[C@@H]3C(=O)O)c2c1	3.1 µg/mL and 6.5 µM	–	3.82 µM	0.37 µM	12.9 µM and 6.2 µg/mL	21 µM	–	–
COc1ccc2ncc(F)c(CCCN3CCN(C(=O)CSc4cccs4)C[C@@H]3C(=O)O)c2c1	> 50 µg/mL and > 99.3 µM	–	–	–	> 99.3 µM and > 50 µg/mL	7 µM	–	–
COc1ccc2ncc(F)c(C(O)CCN3CCN(CCSc4cccs4)C[C@@H]3C(=O)O)c2c1 (mixture of isomers; 19)	–	–	–	–	24.7 µM and 12.5 µg/mL	< 30 µM	0.8 ug ml-1 and 1.6 uM	–
COC(=O)[C@H]1CN(CCSc2cccs2)CCN1CCCc1c(F)cnc2ccc(OC)cc12	> 50 µg/mL and > 99.3 µM	18.4 µM	–	300 µM	> 99.3 µM and > 50 µg/mL	2 µM	–	–
COC(=O)[C@@H]1CN(CCSc2cccs2)CCN1CCCc1c(F)cnc2ccc(OC)cc12	> 50 µg/mL and > 99.3 µM	–	–	–	> 99.3 µM and > 50 µg/mL	4 µM	–	–
COc1ccc2ncc(F)c(CCCN3CCN(CCSc4cccs4)[C@@H](C(=O)O)C3)c2c1	1.6 µg/mL and 3.3 µM	–	–	–	6.3 µM and 3.1 µg/mL	< 30 µM	–	–
